Assay outcomes deposited in PubChem by The Scripps Research Institute Molecular Screening Center.
ASAP1 GAP inh: blocks human ASAP1-stimulated Arf1 GTP hydrolysis. GDP FP detection. inhibition, % at 16.5 µM. hit rate 0.19% among 360,000; in the data active = inhibition above about 25%;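 also: 0% = vehicle with enzyme and substrate and 100% = no enzyme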
Target sequence (Q9ULH1 325-724 limits assumed): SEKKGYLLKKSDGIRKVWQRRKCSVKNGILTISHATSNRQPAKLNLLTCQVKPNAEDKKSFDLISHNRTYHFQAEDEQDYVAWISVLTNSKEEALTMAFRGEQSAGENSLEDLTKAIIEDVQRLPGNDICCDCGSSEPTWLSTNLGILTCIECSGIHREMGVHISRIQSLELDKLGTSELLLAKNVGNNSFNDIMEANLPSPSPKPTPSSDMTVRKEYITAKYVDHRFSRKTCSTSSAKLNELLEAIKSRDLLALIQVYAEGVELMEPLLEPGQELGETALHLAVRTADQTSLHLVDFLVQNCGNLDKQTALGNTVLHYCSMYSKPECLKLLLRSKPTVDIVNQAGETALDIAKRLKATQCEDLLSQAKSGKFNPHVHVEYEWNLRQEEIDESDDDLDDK
ARFGAP1 inhibitor: inhibits rat ARF GTPase activating protein 1 | Q62848 | Arfgap1-stimulated ARF1 GTP hydrolysis, GDP FP detection | inhibition, % at 16.5 µM | hit rate 0.26% among 360,000;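 active = inhibition above a per-plate limit, mean inhibition of low control wells plus 3 SD, cut at about 25% in these data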;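 also: 0% = DMSO wells with enzyme and 100% = wells lacking Arfgap1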
Target sequence (Q62848 1-136 limits assumed): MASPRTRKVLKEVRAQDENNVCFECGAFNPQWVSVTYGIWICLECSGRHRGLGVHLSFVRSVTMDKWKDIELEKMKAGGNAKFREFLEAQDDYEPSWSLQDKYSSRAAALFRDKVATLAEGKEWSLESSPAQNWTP
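Repeats: one replicate per compound; assay system: rat Arfgap1 catalytic domain, aa 1-136; times: enzyme reaction 120 min at 25 °C after 20 min preincubation; detection: FP of antibody-bound GDP Alexa 633 tracer, ex 620/em 688 nm; benchmarks: high control wells lacking Arfgap1, low control full reaction with DMSO; reagent: human ARF1(Δ1-17)-GTP substrate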
UHRF1 binding: blocks human UHRF1 binding to methylated DNA. Q96T88. UHRF1 binding to methylated oligo, TR-FRET. inhibition, % at 4.4 µM. hit rate 0.75% among 370,000; in the data active = inhibition above about 21%;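 also: UHRF1 SRA domain binding a hemimethylated CpG hairpin DNA probe; 0% = median of test compound wells and 100% = reference inhibitor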
TDP2 inh: TDP2 (human) inhibition, absorbance primary screen. hit rate 0.34% among 370,000. O95551. inhibition, % at 12.8 µM. recombinant TDP2, T5PNP hydrolysis, p-nitrophenol absorbance 415 nm;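 active = inhibition above the mean of all tested compounds plus 3 SD, set per campaign, cut at about 25% in these data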;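 also: 0% = DMSO with enzyme and 100% = buffer with substrate but no TDP2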
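Read-out basis: percent inhibition. System: recombinant human TDP2. Buffer or medium: Mg2+-containing Tris-HCl buffer, pH 7.5. Repeats: single replicate. Timing: reaction 2 h, 37 °C. Benchmarks: high control without enzyme, low control DMSO plus TDP2. Probe or stimulus: 5 mM T5PNP. Doses: 12.8 µM only. Measured by: epi absorbance of p-nitrophenol freed from T5PNP by hydrolysis.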
MBD2 DNA inh: inhibitors of human MBD2 binding to methylated oligonucleotide. Q9UBB5. TR-FRET. inhibition, % at 4.4 µM. hit rate 0.31% among 370,000; in the data active = inhibition above about 13%
LEDGF integ inh: blocks HIV-1 LEDGF/p75-dependent DNA integration. hit rate 0.64% among 370,000. inhibition, % at 3.7 µM. TR-FRET IN-LEDGF/p75 DNA integration, Eu/Cy5;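 active = inhibition above the screen-wide mean plus 3 SD, cut at about 13% in these data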;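 also: signal is the Cy5 over europium emission ratio at 671 and 618 nm; 0% = plate median of compound wells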
The depositor's hits bear a star; nt = no result shown. Compounds with a hit are over-represented: about 2% of the library has one in this group of screens.

SMILES | ASAP1 GAP inh | ARFGAP1 inhibitor | UHRF1 binding | TDP2 inh | MBD2 DNA inh | LEDGF integ inh
CN(C)CCNc1ccc2nnn3c4ccc(O)cc4c(=O)c1c23 | -10 | 5 | 8 | 2 | 7 | -2
CCOC(=O)CC[C@@H]1CC[C@]2(CCCN(C(=O)C(C)(C)C)C2)O1 | nt | nt | 1 | 0 | -5 | 2
O=c1[nH]c(C2CCN(S(=O)(=O)c3ccc4c(c3)OCCO4)CC2)nc2c1nnn2Cc1ccc(F)cc1 | 2 | 8 | 27* | 5 | 5 | -2
COC1C=CC(CNC(=O)c2cc3c(=O)n4cccc(C)c4nc3n2C)(OC)O1 (centres undefined) | -6 | 3 | 69* | -3 | 2 | 1
COc1cccc(CC(=O)OCC(=O)NC2(C#N)CCCCC2)c1 | 2 | -3 | 46* | 1 | 4 | -4
N#Cc1cccc(NC(=O)COC(=O)c2ccccc2Sc2ccccc2C#N)c1 | 10 | 24 | 34* | -2 | -4 | 2
CCC(C)c1ccc(NC(=O)CSc2nnc(-c3cccc(C)c3)n2C)cc1 (centres undefined) | nt | nt | -1 | -7 | 2 | -2
COc1ccc(C(=O)CSc2nnc(-c3ccc(C(C)(C)C)cc3)n2C)cc1 | nt | nt | -1 | 1 | 3 | 1
CN(CC(=O)Nc1c(Cl)cccc1Cl)C(=O)c1cccc(-n2cccc2)c1 | 4 | 9 | 23* | 15 | 7 | 3
NC(=O)c1c(N)[nH]c(C(=O)c2ccccc2)c1-c1ccccn1 | nt | nt | -1 | -6 | -1 | 0
Cc1ccc([N+](=O)[O-])cc1NC(=O)c1cccnc1 | -3 | 10 | 39* | -14 | 5 | -5
COc1ccc(CCNC(=O)c2cccc(S(=O)(=O)N3CCCCC3)c2)cc1 | -6 | 2 | 2 | -13 | -6 | 7
CCOC(=O)Cc1csc(NC(=O)CN2C(=O)c3ccccc3C2=O)n1 | 2 | 6 | -1 | -1 | 6 | 1
CCC[C@H]1[C@@H](OC(=O)NCc2cccnc2)CC[C@@]23CCCN2C(=O)CCC[C@@H]13 | nt | nt | -1 | 4 | 0 | 0
CCOC(=O)N1CCN(C(=O)C[C@H]2C(=O)N(CCCOC)C3=CCCCC[C@]32C(=O)OC)CC1 | nt | nt | -3 | 10 | 2 | -2
O=C(O)c1ccc(-c2ccc(/C=C3\NC(=O)N(Cc4ccc(Cl)cc4)C3=O)o2)cc1Cl | 2 | -1 | 77* | 3 | 22* | 29*
Nc1ccc2c(c1)C(=O)Cc1ccccc1S2 | 7 | 1 | 49* | -6 | 1 | 0
COc1ccc(S(N)(=O)=O)cc1C(N)=O | 2 | 16 | 22* | -10 | 10 | -4
Cc1ccc(OCCn2c(CCNC(=O)C3CCCCCC3)nc3ccccc32)cc1 | nt | nt | 3 | -8 | 7 | 2
Cc1ccn2c(Cc3ccccc3)c(-c3ccc(F)cc3)nc2c1 | -11 | -5 | 21* | 1 | 8 | -3
C(=N\Nc1ccc2ccccc2n1)/c1ccc2c(c1)OCCO2 | 2 | 12 | 2 | 5 | 0 | 6
COc1ccc(CN(C)CCCn2cnc3c(SC)ncnc32)cc1OC | -17 | -8 | 29* | 9 | 3 | -4
Cc1nc(C)c(-c2csc(Nc3cccc(O)c3)n2)s1 | -4 | 4 | 1 | 4 | 1 | -1
C=CCOC(=O)N1CCN(C(=O)c2ccc3c(c2)nc(C)n3C2CCCC2)CC1 | nt | nt | 2 | -1 | -2 | 3
CCCC1CCC2(CC1)CCC2OC(=S)NCCc1ccc(Cl)cc1 (centres undefined) | nt | nt | 0 | 5 | 1 | 4
SMILES | ASAP1 GAP inh | ARFGAP1 inhibitor | UHRF1 binding | TDP2 inh | MBD2 DNA inh | LEDGF integ inh
COc1cccc(/C=N/Nc2cc(Cl)nc(C)n2)c1O | 12 | -1 | -1 | 10 | -6 | 2
Cc1ccc(CNC(=O)C2CC3Cn4c(nc5cc(C)c(C)cc54)C3N2C)o1 (centres undefined) | -9 | 3 | 3 | -6 | 2 | 4
O=C(/C=C/c1cccc([N+](=O)[O-])c1)NCCc1ccc(F)cc1 | -13 | 9 | 38* | 4 | -1 | 0
CCCS(=O)(=O)N1CCN(Cc2ccco2)CC1 | 6 | 12 | 25* | 9 | -2 | 3
O=S1(=O)c2ccc(N3CCN(Cc4ccccc4F)CC3)cc2Oc2ccccc2CN1Cc1cn(Cc2ccc(F)cc2)nn1 | nt | nt | 0 | 5 | 3 | 2
CN=c1scc(C)n1/N=C/c1cc(Br)c(O)c(OC)c1 | 3 | -1 | -2 | 2 | 2 | -6
CC(=O)c1c(C)oc2ccc(NS(=O)(=O)c3ccc(O)c(C(=O)O)c3)cc12 | -3 | -12 | 4 | -9 | 2 | 1
O=C1CC(=O)Nc2cc(S(=O)(=O)NCc3cccs3)ccc2N1 | 4 | 0 | 24* | 8 | 9 | -1
C[C@H]1COc2c3ccc(I)cc3nn21 | nt | nt | 5 | 9 | 7 | -2
CCc1ccc(NC(=O)C(=O)NCC(O)c2ccccc2)cc1 (centres undefined) | 1 | 3 | 52* | -21 | -4 | -1
CCOc1nc(C)cc(C)c1S(=O)(=O)c1ccc(Cl)cc1 | 4 | 8 | 25* | 0 | 7 | 1
O=C(c1ccncc1)N1CCN(S(=O)(=O)c2cccc(F)c2)CC1 | -11 | 9 | 1 | 8 | 2 | -1
CC(C)(C)c1cc(CN2CCC(O)CC2)cc(C(C)(C)C)c1O | 11 | 11 | 8 | -6 | 3 | -1
O=C(NC(Cc1ccccc1)C(=O)O)/C(=C\c1ccccc1F)NC(=O)c1ccccc1 (centres undefined) | -20 | -8 | -2 | 8 | -2 | 2
CCC(=O)Nc1ccc(NC(=S)NC(=O)/C=C/c2ccco2)cc1 | 4 | -8 | -1 | 9 | 1 | 5
O=C1c2ccccc2NC2(CCCC2)N1O | -11 | 11 | 80* | 3 | 2 | -2
O=C(NCC1OCCc2ccccc21)c1ccc(NC(=O)c2ccccc2Cl)cc1 (centres undefined) | 10 | -4 | 21* | -4 | 6 | -1
CC(C)N(CC#CCC(O)(c1ccccc1)c1ccccc1)CCO | 8 | 6 | 26* | -8 | -2 | 5
CCCCCCSc1cc(-c2nc3ccc(Cl)cn3c2NC2CCCCC2)ccc1OC | 0 | 4 | 58* | 3 | 0 | 0
Cc1cc(C)cc(NC(=O)c2ccc([N+](=O)[O-])o2)c1 | 7 | -11 | -2 | 2 | -5 | 3
